OX1R antag-1 = antagonists of human orexin 1 receptor (OX1R) | OX1R-expressing cells, FRET antagonist read-out | inhibition, % at 6.6 µM | actives 1.8% (n = 330,000) | AID 485270, 2010; in the data active means inhibition mostly above about 38%, no sharp cut-off; inactive means mostly below about 40%;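 further: 0% = agonist challenge alone and 100% = reference antagonist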
Target sequence (O43613 whole entry, looked up): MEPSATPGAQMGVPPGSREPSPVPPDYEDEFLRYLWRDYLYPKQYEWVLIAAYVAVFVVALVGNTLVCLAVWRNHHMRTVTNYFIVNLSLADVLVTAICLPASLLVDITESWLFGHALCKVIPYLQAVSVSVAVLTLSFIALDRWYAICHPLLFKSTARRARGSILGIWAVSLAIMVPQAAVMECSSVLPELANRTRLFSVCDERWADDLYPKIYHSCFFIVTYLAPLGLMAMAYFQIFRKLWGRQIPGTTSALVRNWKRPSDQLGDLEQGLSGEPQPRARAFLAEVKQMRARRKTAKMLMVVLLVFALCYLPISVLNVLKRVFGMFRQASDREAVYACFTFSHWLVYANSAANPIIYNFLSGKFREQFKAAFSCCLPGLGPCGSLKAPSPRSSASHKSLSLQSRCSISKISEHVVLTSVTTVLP
CHO parental Ca = ATP-evoked calcium signal inhibitors, parental CHO, primary screen, counter-screen for OX1R antagonist project, cell-based, fluorescence, Fluo-8 calcium dye; parental CHO-K1, ATP-induced calcium, Fluo-8 fluorescence; inhibition, % at 5.6 µM; actives 0.63% (n = 330,000); AID 463079, 2010;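 active means inhibition above that plate's mean sample inhibition plus 3 SD, cut at about 26% in these data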;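 further: 0% = ATP-challenged DMSO wells and 100% = DMSO wells without ATP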
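Material: Parental CHO cells | Reagent: ATP | Compound dosing: Single nominal dose of 5.6 µM per compound | Detection: Intracellular calcium via Fluo-8 no-wash fluorescent dye | Read-out: % inhibition of ATP-induced calcium mobilization | Benchmarks: Low control ATP plus DMSO, high control DMSO only | Replicates: Singlicate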
CHO-K1 Ca ag = counter-screen for M1 agonists: effect in parental CHO-K1 cells. Fluo-8 calcium fluorescence; scaled to maximal ATP response, vehicle zero. activation, % at 3 µM. AID 602248, 2012. actives 0.48% (n = 360,000); in the data active means activation above about 15%;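 further: untransfected CHO-K1 host cells lacking M1 receptor as counterscreen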
OX1R antag-2 = OX1R (HCRTR1) antagonists, primary screen, fluorescence, CHO/OX1R cells, Fluo-8 calcium, orexin A; inhibition, % at 5 µM; AID 434989, 2010; Orexin/Hypocretin receptor type 1 (Homo sapiens), O43613; actives 0.43% (n = 330,000); Fluo-8 calcium fluorescence;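 active means inhibition above its plate's threshold, mean inhibition of all tested compounds on the plate plus 3 SD, cut at about 37% in these data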;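 further: 0% = orexin A challenge wells and 100% = SB-334867-A antagonist wells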
M1 PAM parental = nonselective calcium activators in parental CHO-K1 cells, primary screen, counter-screen for M1 PAM project, cell-based, Fluo-8 calcium fluorescence, full deck, 1536-well | ATP EC20; 0% at ATP EC20, 100% at ATP max | activation, % at 3 µM | AID 602247, 2012 | actives 0.02% (n = 360,000);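 active means activation above the run cutoff, the mean activation of all test compounds plus 3 SD, cut at about 40% in these data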;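 further: peak over basal fluorescence ratio in a 140 s read after ATP addition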
CHO-K1 Ca antag = counter-screen for M1 antagonists: effect in parental CHO-K1 cells; ATP-induced calcium, Fluo-8 fluorescence; inhibition, % at 3 µM; actives 0.6% (n = 360,000); AID 602250;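 active means inhibition above a per-plate cutoff, the plate's mean sample inhibition plus 3 SD, cut at about 24% in these data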;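 further: 0% = DMSO plus EC80 ATP and 100% = DMSO alone without ATP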
An asterisk follows results filed as active; nt = not tested or not shown. A selection: hits, their analogues and other compounds. The true share with any hit is near 2.9%.

SMILES	OX1R antag-1	CHO parental Ca	CHO-K1 Ca ag	OX1R antag-2	M1 PAM parental	CHO-K1 Ca antag
CC(=O)Nc1cccc(-c2ccnc3c2CC(C(=O)NCc2ccc(F)c(F)c2)O3)c1 (stereo not drawn)	nt	nt	2	nt	1	8
CC(=O)N1CCc2cc(S(=O)(=O)NCCC3=CCCCC3)ccc21	42	38*	10	38	6	21
O=C(NCC(c1ccco1)N1CCOCC1)c1ccc([N+](=O)[O-])cc1 (stereo not drawn)	67*	-9	1	-4	12	-6
CCc1ccc(NC(=O)C2(c3ccccc3)CC2(Cl)Cl)cc1 (stereo not drawn)	13	14	7	52*	23	-1
CCCCn1c(N)c(N(CCOC)C(=O)c2cc(C)oc2C)c(=O)[nH]c1=O	5	-10	4	-24	-20	24*
COc1cccc(/C=C2/SC(=S)N(CCCC(=O)Nc3ccc(O)cc3)C2=O)c1	73*	-9	7	10	13	-11
O=C(Nc1nc2c(s1)CCc1ccccc1-2)c1cccs1	34	-20	0	-48	-8	21
CC(=O)Nc1ccc(S(=O)(=O)NC2=C(N3CCN(C)CC3)C(=O)c3ccccc3C2=O)cc1	68*	-8	1	-7	-9	-8
COc1ccc(OC)c(C2C(C#N)=C(N)Oc3c2c(C)nn3-c2ccc(C)cc2)c1 (stereo not drawn)	40	4	0	-26	-8	28*
C=CCNc1nc(-c2cccc(OC)c2O)nc2ccccc12	47*	5	1	-8	12	4
Cc1cc(C(=O)CN2CCN(CC(=O)Nc3cccc(F)c3)CC2)c(C)n1C1CC1	4	-22	0	-34	12	-19
CCOCCOC(=O)c1[nH]c2c(c1C)C(=O)CC(c1ccc(OC)c(OC)c1)C2 (stereo not drawn)	11	-4	14	-21	-6	-8
O=C(Nc1ccc(Cl)cc1)c1ccc(OCC2CCCO2)cc1 (stereo not drawn)	6	-9	26*	-1	2	9
NC(COCc1ccccc1)c1csc(Nc2ccccn2)n1 (stereo not drawn)	nt	nt	2	nt	0	-2
COc1cccc(Cn2nnc(C(=O)Nc3cc(Cl)ccc3OC)c2N)c1	42*	30*	1	13	12	2
Cc1nn(C(C)C(=O)NCc2ccco2)c(C)c1[N+](=O)[O-] (stereo not drawn)	9	-4	19*	-5	15	-1
Cc1cc(F)ccc1S(=O)(=O)N(CC(=O)N1CCOCC1)CC(=O)N1CCOCC1	6	-10	1	-5	-1	-11
Cc1[nH]nc(-c2ccc(O)cc2O)c1-c1ccc(Cl)cc1	-2	13	2	13	18	3
CN(C(=O)COC(=O)CSc1ccc(C(N)=O)cc1[N+](=O)[O-])C1CCCCC1	47*	-2	6	-13	8	-1
O=C(CSc1nc2ccccc2c(=O)n1NC(=O)Cc1ccccc1)NCc1ccccc1Cl	53*	-17	2	9	14	-5
COc1cccc(CN(C)C(=O)c2cc(-c3cccs3)nc3ccccc23)c1	36	-26	6	-24	5	27*
CCN(Cc1ccccc1)C(=O)COC(=O)Cc1c[nH]c2ccccc12	nt	nt	5	nt	-13	25*
CN(C)CCn1c(SCc2ccccc2C#N)nc2c(sc3ccccc32)c1=O	-5	-12	3	-2	-1	-2
CCC(CO)Nc1ncc([N+](=O)[O-])cc1C#N (stereo not drawn)	27	-3	1	1	9	-10
COc1cc(-c2coc3c(C(=O)NCc4ccc(OC)c(OC)c4)cccc23)ccc1O	nt	nt	15*	nt	-7	-4
COc1cccc(Oc2ccc3nnc(C(F)(F)F)n3n2)c1	28	6	0	20	0	14
CC1CN(Cc2ccco2)C(=S)NC1=O (stereo not drawn)	nt	nt	0	nt	-16	-3
O=S(=O)(Nc1cccc(S(=O)(=O)N2CCCCCC2)c1)c1ccc(F)cc1F	14	-28	3	-33	27	-15
COc1cccc(NC(=O)Nc2nc(SC(C)(C)C)ns2)c1	36	74*	19*	75*	-7	24*

Screening results: PubChem BioAssay, The Scripps Research Institute Molecular Screening Center
